Results reported in ChEMBL document CHEMBL1255475, “Mutant prevention concentrations of four carbapenems against gram-negative rods” (2010).

Key:
Assay type in all cases: functional
Conditions in all cases: read-out: IZ
Klebsiella pneumoniae [1] = test: Antibacterial activity against beta-lactamase-positive ESBL-positive sKlebsiella pneumoniae assessed as decrease in zone of inhibition at 30 ug by disk diffusion method
How it was run: (§1)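 ESBL screen of β-lactamase-positive enteric isolates by disk diffusion using cefotaxime and ceftazidime disks (30 μg each) alone.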

Escherichia coli [2] = test: Antibacterial activity against beta-lactamase-positive ESBL-positive Escherichia coli assessed as […] in zone of inhibition at 30 ug by disk diffusion method in presence of clavulanic acid
How it was run: (§2)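 ESBL confirmation by disk diffusion using cefotaxime and ceftazidime disks (30 μg each) combined with a 10 μg clavulanic acid disk, compared against the disks alone.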

Escherichia coli [3] = test: Antibacterial activity against beta-lactamase-positive ESBL-positive Escherichia coli assessed as […] in zone of inhibition at 30 ug by disk diffusion method; how it was run: as §1
Klebsiella pneumoniae [4] = test: Antibacterial activity against beta-lactamase-positive ESBL-positive Klebsiella pneumoniae assessed as […] in zone of inhibition at 30 ug by disk diffusion method in presence of clavulanic acid; how it was run: as §2

Measured: zone of inhibition at 30 µg/disc

O=C(O)[C@H]1/C(=C/CO)O[C@@H]2CC(=O)N21 [CLAVULANIC ACID]
≥ 5 mm: Klebsiella pneumoniae [1] | Escherichia coli [2] | Escherichia coli [3] | Klebsiella pneumoniae [4]
